This note sets out measurements from ChEMBL document CHEMBL4513216, “Probing the Open Global Health Chemical Diversity Library for Multistage-Active Starting Points for Next-Generation Antimalarials” (ACS Infect Dis, 2020).

This data set is described as follows: Toxicity liver stage against HepG2, at 10uM. It counts as cell-based. Details: test concentration 10 uM, cell line HepG2-A16-CD81EGFP. The following applies: human, HepG2-A16-CD81EGFP cells; read-out: INHIBITION
Summed up:
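Uninfected HepG2-A16-CD81EGFP cells, 3 × 10^3 per well, 1536-well, plated on prespotted compound at 10 μM final, parasite-free screening media added to match infected plates; puromycin 10 μM positive, DMSO 0.5% negative; run in parallel with 48 h PbLuc assay at 37 °C, 5% CO2; viability by CellTiter-Glo luminescence, normalized to controls.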

On to `CCC(C(=O)N1CCN(C(=O)N2CCOCC2)CC1)n1cccn1` (stereo unspecified), for which the cytotoxicity at 10 µM was found to be 2.35%.
As to `Cn1cnnc1SCc1cc2c(cc1Br)OCO2`, the cytotoxicity at 10 µM was found to be 6.44%.
The same measure for `CC(=O)N1CCN(CCNS(=O)(=O)c2cccc(F)c2)CC1`: 6.99%; for `O=C(NCCc1ccccn1)N1CCOC(c2ccccc2Cl)C1` (stereo unspecified): -7.75%.
In the case of `Cc1ccc(C(=O)N2CCC(n3cc(CO)nn3)CC2)cn1` it was -1.72%; in that of `C[C@@H]1CN(C(=O)c2ccc(C#N)nc2)CC[C@@]1(O)C1CCOCC1`, -11.5%.
As for `CC(C)N(C)C(=O)C1CCN(Cc2cnc3ccccn23)CC1`, the cytotoxicity at 10 µM is 27.5%.
In the case of `Cc1cc(CNC(=O)NC(C)c2ccccc2)no1` (stereo unspecified) it was 10.4%; in that of `Cc1oc(-c2ccco2)nc1CNC1CCCN(c2cccnn2)C1` (stereo unspecified), -2.87%.
The same measure for `Cc1c(C(=O)NC2CCCOC2)nnn1-c1ccccc1` (stereo unspecified): -24.5%; for `COc1cc(NCc2c(C)noc2C)c(C(=O)N(C)C)cc1OC`: 6.85%; for `CCCc1ccc(C(C)Nc2ncnc3c2CCNC3)cc1` (stereo unspecified): 28.1%.
In the case of `Cc1cc(C)n(CC2CN(CC(=O)NC3CCCC3)CCO2)n1` (stereo unspecified) it was -4.41%.
Take `Cc1nc(C(C)C)sc1C(C)N(C)C(=O)c1ccc(=O)n(C)c1` (stereo unspecified): the cytotoxicity at 10 µM was 1.46%.
In the case of `O=C(c1cnc(-c2cccs2)s1)N1CCCC(n2cccn2)C1` (stereo unspecified) it was -10.8%.
Consider `CCc1cc(C(=O)N2CC[C@@H](c3ccc4c(c3)OCO4)[C@H](O)C2)[nH]n1`, for which the cytotoxicity at 10 µM was -3.87%.
The same measure for `CN1CCOC(CNC(=O)CCc2cc(F)ccc2F)C1` (stereo unspecified): 2.32%.
The same measure for `CCOc1cc(C)nc(N2CCN(C(=O)c3cn[nH]c3CC)CC2)n1`: -2%.
In the case of `Cc1n[nH]c(C2CN(CCCOc3cccc(Cl)c3)CCO2)n1` (stereo unspecified) it was -5.57%.
With `COCC1CN(S(=O)(=O)Cc2ccc(C)cc2)Cc2c1cnn2C` (stereo unspecified), the cytotoxicity at 10 µM was 3.51%.
`COCCn1ccnc1C1CCN(Cc2ccccc2C#N)CC1`: the cytotoxicity at 10 µM is -10.2%.
The same measure for `CCc1n[nH]c(=O)c(C(=O)N2CCSCC2)c1CC`: 19.5%; for `O=C(CC1CCCCC1)N1C[C@@H]2CC[C@H]1CN(Cc1cccnc1)C2`: -0.662%; for `CCC(C)N(Cc1cccnc1)C(=O)CCSC` (stereo unspecified): 0.305%.
In the case of `Cc1cc(CN2CCN(C(=O)Nc3cccnc3)CC2)on1` it was -7.72%.
In the case of `CS(=O)(=O)NC1CCN(C(=O)NCc2cc[nH]n2)CC1` it was -6.37%; in that of `O=C1CCCC2=Nc3nonc3NC(c3cccc(F)c3F)C12` (stereo unspecified), 0.285%.
Regarding `COCc1nnc(NC(=O)c2cn(C(C)C)c3ccc(OC)cc23)s1`, the cytotoxicity at 10 µM was -5.86%.
As for `CCOc1ccc(NC(C)=O)cc1S(=O)(=O)Nc1nccs1`, the cytotoxicity at 10 µM is -8.2%.
The same measure for `Cc1cc2n(n1)CC(CNCc1ccccc1-n1cccn1)CN2` (stereo unspecified): -11.5%; for `Nc1ncnc2nc(C3CCN(C(=O)Cc4ccccc4)C3)ccc12` (stereo unspecified): 2.65%.
In the case of `CCCN(CC)C(=O)c1ncn2c1CN(C)S(=O)(=O)c1ccccc1-2` it was -152%.
The same measure for `CC1CN(C(=O)c2ccnc(OCCN(C)C)c2)c2ccccc21` (stereo unspecified): -0.343%; for `Cc1nc(C(C)Nc2nc3c(s2)c(C)nn3C)n[nH]1` (stereo unspecified): 10.2%; for `CCN(Cc1ccc2c(c1)OCO2)Cc1nc(C)no1`: -6.49%.
For `CC(NCc1cccc(S(=O)(=O)N(C)C)c1)c1cccnc1` (stereo unspecified), the cytotoxicity at 10 µM is 1.56%.
Regarding `CCn1ccc2cc(NC(=O)CC3CCCO3)ccc21` (stereo unspecified), the cytotoxicity at 10 µM turned out to be 2.5%.
Consider `COC1COC2(CCN(CC3CC3)CC2)C1` (stereo unspecified), for which the cytotoxicity at 10 µM was -103%.
Turning to `Cc1nnc(NC(=O)CCc2c(C)nn3cnnc3c2C)s1`, the cytotoxicity at 10 µM was -1.7%.
In the case of `CCC(NC(=O)c1cc(NC(C)=O)ccc1Cl)c1cc(C)ccn1` (stereo unspecified) it was -16.5%; in that of `COc1cc(C(=O)NCCCO)cc2occc12`, 5.47%.
In the case of `Cc1cc(C2CCCN(C(=O)c3ccc(OCC4CC4)nc3)C2)n[nH]1` (stereo unspecified) it was -12.9%.
In the case of `COC(=O)C(NC(=O)c1cc(F)cc(F)c1)c1cccnc1` (stereo unspecified) it was -39.1%.
Turning to `Cc1nc(C)c(CNCC2(COc3cccnc3)C[C@@H](O)[C@@H](O)C2)s1` (stereo partly specified), the cytotoxicity at 10 µM is -1.36%.
For the molecule `CNC(=O)[C@@H]1CC[C@@H]2[C@@H](CCN2C(=O)N(C)C)O1`, the cytotoxicity at 10 µM stood at 13.2%.
The same measure for `COCC(=O)N1CCN(CCn2cccn2)c2nc(C)ccc2C1`: 10.5%.
The same measure for `CS(=O)(=O)NC[C@@H]1OC[C@H]2CN(Cc3ccsc3)CC[C@H]21`: 14.3%; for `Clc1ccc2nc(N3CCC(NCCCC4CCOC4)CC3)sc2c1` (stereo unspecified): 4.1%; for `N#Cc1ccc(CCC(=O)N2CCCC(n3cncn3)C2)cc1` (stereo unspecified): -7.79%.
In the case of `NC(=O)N1CC[C@@H]2O[C@H](COCC(=O)N3CCCC3)CC[C@@H]21` it was -1.49%.
Turning to `O=C(CCOc1ccccc1)N1CCCC(n2cncn2)C1` (stereo unspecified), the cytotoxicity at 10 µM is -2.95%.
The same measure for `CS(=O)(=O)NC(=O)c1nnn(-c2cccc(F)c2)c1C1CC1`: -3.9%; for `COc1ccccc1CC1CCCN(CCC#N)C1` (stereo unspecified): 1.73%.
The same measure for `Cn1nc(C(=O)NCCc2ccc(OC3CCCC3)cc2)ccc1=O`: -2.61%; for `COc1ccccc1-c1nnc([C@H]2CCN(C(C)=O)C2)o1`: 4.71%.
In the case of `CCNC(=O)[C@@H]1C[C@@H](NC(=O)c2cccnc2O)CN1Cc1ccsc1` it was -5.39%; in that of `CS(=O)(=O)CCN1CCC(Nc2c(Cl)cccc2C#N)CC1`, 2.22%; in that of `Cc1cnc(C(=O)N2C[C@H]3CN(Cc4nccs4)C[C@H]3C2)cn1`, -147%.
With `COCCN(C/C=C/c1ccccc1)Cc1[nH]cnc1C`, the cytotoxicity at 10 µM worked out at 10.3%.
In the case of `COc1ccc(C(=O)NCCN2CCC(c3cccs3)CC2)cc1OC` it was -0.493%; in that of `CC(C)n1nccc1C(=O)N1CCC(c2nnsc2S(C)(=O)=O)CC1`, -0.88%.
The same measure for `O=C(CCn1ccc2ccc(Br)cc21)NCc1ccc(C(=O)O)cc1`: 13.4%; for `O=C(N[C@@H]1CN(Cc2ccccc2)C[C@@H]2CCCO[C@@H]21)C1CC1`: -6.12%.
In the case of `CN1CCN(c2ccc3ccc(C(=O)N4CCCCO4)cn23)CC1` it was -7.3%.
With `CC(C)CN1CCC2(C=C(C(=O)N3CCCC3)c3ccccc32)CC1`, the cytotoxicity at 10 µM was -3.12%.
In the case of `CC(=O)N1CCO[C@@H]2CN(C(=O)NCc3ccccc3)CC[C@@H]2C1` it was -97.7%.
In the case of `Cn1c2c(ccc1=O)CC(NS(C)(=O)=O)CC2` (stereo unspecified) it was 3.99%.
The same measure for `Cn1cccc1C(=O)N1CCc2c(CNS(C)(=O)=O)cncc2C1`: 4.68%; for `COc1ccccc1CN1C[C@@H](F)[C@@H](OCc2nc3cnccc3[nH]2)C1`: -6.66%.
Turning to `Cc1nc(CNC(=O)NC(C)c2ccc3c(c2)OCCCO3)cs1` (stereo unspecified), the cytotoxicity at 10 µM was -0.535%.
The same measure for `O=C(NC[C@]1(O)CN(Cc2ccccc2F)C[C@H]1O)c1cscn1`: -12%.
